# Assay results: ChEMBL document CHEMBL4402517, “Rational modification of Mannich base-type derivatives as novel antichagasic compounds: Synthesis, in vitro and in vivo evaluation” (Bioorg Med Chem, 2019)
# What was measured:
# [1] = Genotoxicity in Salmonella typhimurium TA1535 harboring pSK1002 assessed as survival at 0.5 mg/ml in absence of Sprague-Dawley rat liver S9 fraction metabolic activation by SOS/umu assay relative to control; assay type: toxicity; details: salmonella enterica subsp. enterica serovar typhimurium, read-out: Survival
# How it was run: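 Survival of S. typhimurium TA1535/pSK1002 exposed to a range of compound concentrations with or without S9 mix in 96-well format. Survival percentage measured as the cytotoxicity arm of the SOS/umu test. Concentrations with survival ≥80% are counted as non-cytotoxic.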
# [2] = (§1) Toxicity in BALB/c mouse infected with Trypanosoma cruzi MHOM/Pe/2011/Arequipa;DTU 5 bloodstream trypomastigote assessed as increase in serum total bilirubin level in chronic phase at 20 mg/kg/day, po administered for 5 consecutive days starting from day 70 post infection and measured at day 76 post infection relative to control; assay type: organism-based; details: in vivo
# [3] = as §1, with “acute” for “chronic”, “and measured on” for “starting from”, “100” for “70”, “by biochemical analysis” for “and measured at day 76 post infection”; assay type: organism-based; details: in vivo
# [4] = as §1, with “decrease” for “increase”, “alkaline phosphatase” for “total bilirubin”; assay type: organism-based; set-up: scale not given: the % may be the effect or the level left; details: in vivo
# Trypanosoma cruzi [5] = assay: Antitrypanosomal activity against Trypanosoma cruzi MHOM/Pe/2011/Arequipa;DTU 5 epimastigote assessed as effect on parasite glycolytic pathway by measuring increase in succinate excretion at IC50 after 72 hrs by H NMR method relative to control; assay type: functional
# How it was run: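 Cells were spun at 800 × g for 10 min and culture supernatants analysed by 1H NMR. Catabolite peaks were expressed as % variation versus untreated parasites.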
# [6] = Mutagenecity against Salmonella typhimurium TA97a assessed as number of colonies at 7.4 ug/plate in presence of Sprague-Dawley rat S9 with metabolic activation measured after 48 hrs by Ames test (reference value: 55 +/- 7.1); assay type: toxicity, subcellular; details: salmonella enterica subsp. enterica serovar typhimurium, s9, 48 h
# [7] = (§2) Toxicity in BALB/c mouse infected with Trypanosoma cruzi MHOM/Pe/2011/Arequipa;DTU 5 bloodstream trypomastigote assessed as change in serum uric acid level in acute phase at 20 mg/kg/day, po administered for 5 consecutive days starting from day 8 post infection and measured on day 100 post infection by biochemical analysis relative to control; assay type: organism-based; details: in vivo
# [8] = Mutagenecity against Salmonella typhimurium TA1535 assessed as number of colonies at 22.2 ug/plate in presence of Sprague-Dawley rat S9 measured after 48 hrs by Ames test (reference value: 5 +/- 3.6); assay type: toxicity, subcellular; details: salmonella enterica subsp. enterica serovar typhimurium, s9, 48 h
# [9] = Mutagenecity against Salmonella typhimurium TA 102 assessed as number of colonies at 66.7 ug/plate in absence of Sprague-Dawley rat S9 with metabolic activation measured after 48 hrs by Ames test (reference value: 78.7 +/- 7.8); assay type: toxicity; details: salmonella enterica subsp. enterica serovar typhimurium, s9, 48 h
# [10] = Mutagenecity against Salmonella typhimurium TA1535 assessed as number of colonies at 22.2 ug/plate in absence of Sprague-Dawley rat S9 measured after 48 hrs by Ames test (reference value: 13.3 +/- 2.5); assay type: toxicity; details: salmonella enterica subsp. enterica serovar typhimurium, s9, 48 h
# [11] = Mutagenecity against Salmonella typhimurium TA1535 assessed as number of colonies at 7.4 […] in presence of Sprague-Dawley rat S9 measured after 48 hrs by Ames test (reference value: 5 +/- 3.6); assay type: toxicity, subcellular; details: salmonella enterica subsp. enterica serovar typhimurium, s9, 48 h
# [12] = Mutagenecity against Salmonella typhimurium TA97a assessed as number of colonies at 22.2 ug/plate in presence of Sprague-Dawley rat S9 with metabolic activation measured after 48 hrs by Ames test (reference value: 55 +/- 7.1); assay type: toxicity, subcellular; details: salmonella enterica subsp. enterica serovar typhimurium, s9, 48 h
# [13] = Mutagenecity against Salmonella typhimurium TA 100 assessed as number of colonies at 22.2 ug/plate in absence of Sprague-Dawley rat S9 with metabolic activation ug/plate measured after 48 hrs by Ames test (reference value: 35.7 +/- 0.6); assay type: toxicity; details: salmonella enterica subsp. enterica serovar typhimurium, s9, 48 h
# [14] = Toxicity in BALB/c mouse infected with Trypanosoma cruzi MHOM/Pe/2011/Arequipa;DTU 5 bloodstream trypomastigote assessed as decrease in serum aspartate aminotransferase level in chronic phase at 20 mg/kg/day, po administered for 5 consecutive days starting from day 70 post infection measured on day 100 post infection relative to control; assay type: organism-based; set-up: scale not given: the % may be the effect or the level left; details: in vivo
# [15] = Toxicity in BALB/c mouse infected with Trypanosoma cruzi MHOM/Pe/2011/Arequipa;DTU 5 bloodstream trypomastigotes assessed as decrease in serum aspartate aminotransferase level in acute phase at 20 mg/kg/day, po administered for 5 consecutive days starting from day 8 post infection and measured at day 14 post infection by biochemical analysis relative to control; assay type: organism-based; set-up: scale not given: the % may be the effect or the level left; details: in vivo
# [16] = Mutagenecity against Salmonella typhimurium TA 102 assessed as number of colonies at 22.2 ug/plate in absence of Sprague-Dawley rat S9 with metabolic activation measured after 48 hrs by Ames test (reference value: 78.7 +/- 7.8); assay type: toxicity; details: salmonella enterica subsp. enterica serovar typhimurium, s9, 48 h
# [17] = Mutagenecity against Salmonella typhimurium TA1535 assessed as number of colonies at 66.7 ug/plate in presence of Sprague-Dawley rat S9 measured after 48 hrs by Ames test (reference value: 5 +/- 3.6); assay type: toxicity, subcellular; details: salmonella enterica subsp. enterica serovar typhimurium, s9, 48 h
# [18] = as §1, with “change” for “increase”, “uric acid” for “total bilirubin”; assay type: organism-based; details: in vivo
# [19] = Mutagenecity against Salmonella typhimurium TA98 assessed as number of colonies at 22.2 ug/plate in presence of Sprague-Dawley rat S9 measured after 48 hrs by Ames test (reference value: 4 +/- 2); assay type: toxicity, subcellular; details: salmonella enterica subsp. enterica serovar typhimurium, s9, 48 h
# [20] = Mutagenecity against Salmonella typhimurium TA98 assessed as number of colonies at 22.2 ug/plate in absence of Sprague-Dawley rat S9 measured after 48 hrs by Ames test (reference value: 3 +/- 2.6); assay type: toxicity; details: salmonella enterica subsp. enterica serovar typhimurium, s9, 48 h
# [21] = Mutagenecity against Salmonella typhimurium TA98 assessed as number of colonies at 200 ug/plate in presence of Sprague-Dawley rat S9 measured after 48 hrs by Ames test (reference value: 4 +/- 2); assay type: toxicity, subcellular; details: salmonella enterica subsp. enterica serovar typhimurium, s9, 48 h
# [22] = Mutagenecity against Salmonella typhimurium TA97a assessed as number of colonies at 22.2 ug/plate in absence of Sprague-Dawley rat S9 with metabolic activation measured after 48 hrs by Ames test ( Rvb = 37 +/- 6.5); assay type: toxicity; details: salmonella enterica subsp. enterica serovar typhimurium, s9, 48 h
# Trypanosoma cruzi [23] = assay: Antitrypanosomal activity against Trypanosoma cruzi MHOM/Pe/2011/Arequipa;DTU 5 bloodstream trypomastigote infected in BALB/c mouse assessed as reduction in parasitemia […] at 20 mg/kg/day, po administered for 5 consecutive days starting from day 8 post infection measured every 2 to 3 days starting from day 7 post infection by Neubauer chamber relative to untreated control; assay type: functional; set-up: scale not given: the % may be the effect or the level left
# How it was run: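 Female BALB/c mice (three per group) were infected i.p. with 5 × 10^5 Arequipa bloodstream trypomastigotes, with parasitemia confirmed on day 7 pi. Oral dosing was 20 mg/kg/day on days 8–12 pi in 5% DMSO/0.5% HPMC; controls received vehicle. Bloodstream trypomastigotes were counted through the acute phase until day 48 pi.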
# [24] = as §1, with “aspartate aminotransferase” for “total bilirubin”; assay type: organism-based; details: in vivo
# [25] = as §2, with “increase” for “change”, “aspartate aminotransferase” for “uric acid”; assay type: organism-based; details: in vivo
# [26] = as §2, with “serum alkaline phosphatase” for “serum uric acid”, “measured at” for “measured on”, “day 14” for “day 100”; assay type: organism-based; details: in vivo
structure (smiles),measurement,setting,value
O=C(CCN1CCN(c2ccc(C(F)(F)F)cc2)CC1)c1ccc(O)cc1,viability at 0.5 mg/ml,[1],155%
same,Activity,[2],> 40%
same,Activity,[3],> 40%
same,Activity,[4],<= 10%
O=C(CCN1CCN(c2ccc(Cl)cc2)CC1)c1ccc(O)cc1,Activity,Trypanosoma cruzi [5],34%
same,Activity,[6],44.3
same,Activity,[7],> 10%
same,Activity,[8],3
same,Activity,[9],73.3
same,Activity,[10],4
same,Activity,[11],5.5
same,Activity,[12],38.3
same,Activity,[13],34.3
same,Activity,[14],<= 10%
same,Activity,[15],<= 10%
same,Activity,[16],69.7
same,Activity,[17],3.3
same,Activity,[18],> 10%
same,Activity,[19],4
same,Activity,[20],4.7
same,Activity,[21],2.7
same,Activity,[22],35.7
same,Activity,Trypanosoma cruzi [23],70%
O=C(Cn1ccnc1[N+](=O)[O-])NCc1ccccc1 [BENZNIDAZOLE],Activity,[24],<= 10%
same,Activity,[25],<= 10%
same,Activity,[26],> 10%
